From ChEMBL document CHEMBL4689842, “EUbOPEN Chemogenomics Library wave 1” (2021)

Test system: U2OS
Test: Multiplex assay against U2OS
Assay type: toxicity, cell-based
Conditions: human
Method in brief: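 Tubulin, mitochondrial-mass and membrane-permeability phenotypes are per cents of healthy-nucleus cells. Cells were gated by CellPathfinder machine learning into Hoechst high-intensity objects or normal cells, normal cells into healthy, pyknosed or fragmented nuclei, and pyknosed cells into mitotic or apoptotic. Before that, live cells stained at seeding with Hoechst33342, BioTracker Green Microtubule Cytoskeleton Dye, MitoTracker Red and Annexin V Alexa Fluor 680 were imaged on a CQ1 microscope at 37°C and 5% CO2 after compound addition.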

[1] = 12 h, 1 µM, compound concentration 1 uM, replicate 1
[2] = 12 h, 1 µM, compound concentration 1 uM, replicate 2
[3] = 12 h, 10 µM, compound concentration 10 uM, replicate 1
[4] = 12 h, 10 µM, compound concentration 10 uM, replicate 2
[5] = 24 h, 1 µM, compound concentration 1 uM, replicate 1
[6] = 24 h, 1 µM, compound concentration 1 uM, replicate 2
[7] = 24 h, 10 µM, compound concentration 10 uM, replicate 1
[8] = 24 h, 10 µM, compound concentration 10 uM, replicate 2
[9] = 48 h, 1 µM, compound concentration 1 uM, replicate 1
[10] = 48 h, 1 µM, compound concentration 1 uM, replicate 2
[11] = 48 h, 10 µM, compound concentration 10 uM, replicate 1
[12] = 48 h, 10 µM, compound concentration 10 uM, replicate 2

SMILES: Cl.O=c1c2cccn2c2ccccc2n1CCCN1CCC(c2ccc(Cl)cc2)CC1
- Population Apoptotic (%) [1]: 53%
- Population Fragmented Nuclei (%) [1]: 8%
- Population Healthy Nuclei (%) [1]: 77%
- Population Hoechst High Intensity Objects (%) [1]: 7%
- Population Membrane Permeable-Phenotype (%) [1]: 2%
- Population Mitochondria Different-Phenotype (%) [1]: 55%
- Population Mitotic Cells (%) [1]: 46%
- Population Normal (%) [1]: 92%
- Population Pyknosed Nuclei (%) [1]: 14%
- Population Tubulin-Different-Phenotype (%) [1]: 39%
- Total Cell Count [1]: 233
- Population Apoptotic (%) [2]: 60%
- Population Fragmented Nuclei (%) [2]: 16%
- Population Healthy Nuclei (%) [2]: 73%
- Population Hoechst High Intensity Objects (%) [2]: 8%
- Population Membrane Permeable-Phenotype (%) [2]: 0%
- Population Mitochondria Different-Phenotype (%) [2]: 56%
- Population Mitotic Cells (%) [2]: 40%
- Population Normal (%) [2]: 91%
- Population Pyknosed Nuclei (%) [2]: 9%
- Population Tubulin-Different-Phenotype (%) [2]: 30%
- Total Cell Count [2]: 119
- Population Apoptotic (%) [3]: 81%
- Population Healthy Nuclei (%) [3]: 58%
- Population Hoechst High Intensity Objects (%) [3]: 8%
- Population Membrane Permeable-Phenotype (%) [3]: 61%
- Population Mitotic Cells (%) [3]: 18%
- Population Normal (%) [3]: 91%
- Population Pyknosed Nuclei (%) [3]: 20%
- Population Tubulin-Different-Phenotype (%) [3]: 99%
- Total Cell Count [3]: 201
- Population Apoptotic (%) [4]: 78%
- Population Fragmented Nuclei (%) [4]: 21%
- Population Healthy Nuclei (%) [4]: 57%
- Population Hoechst High Intensity Objects (%) [4]: 11%
- Population Membrane Permeable-Phenotype (%) [4]: 74%
- Population Mitochondria Different-Phenotype (%) [4]: 98%
- Population Mitotic Cells (%) [4]: 21%
- Population Normal (%) [4]: 89%
- Population Pyknosed Nuclei (%) [4]: 21%
- Population Tubulin-Different-Phenotype (%) [4]: 98%
- Total Cell Count [4]: 58
- Population Apoptotic (%) [5]: 55%
- Population Fragmented Nuclei (%) [5]: 9%
- Population Healthy Nuclei (%) [5]: 73%
- Population Hoechst High Intensity Objects (%) [5]: 4%
- Population Membrane Permeable-Phenotype (%) [5]: 0%
- Population Mitochondria Different-Phenotype (%) [5]: 45%
- Population Mitotic Cells (%) [5]: 44%
- Population Normal (%) [5]: 95%
- Population Pyknosed Nuclei (%) [5]: 16%
- Population Tubulin-Different-Phenotype (%) [5]: 26%
- Total Cell Count [5]: 300
- Population Apoptotic (%) [6]: 25%
- Population Fragmented Nuclei (%) [6]: 16%
- Population Healthy Nuclei (%) [6]: 70%
- Population Hoechst High Intensity Objects (%) [6]: 7%
- Population Membrane Permeable-Phenotype (%) [6]: 2%
- Population Mitochondria Different-Phenotype (%) [6]: 38%
- Population Mitotic Cells (%) [6]: 75%
- Population Normal (%) [6]: 92%
- Population Pyknosed Nuclei (%) [6]: 13%
- Population Tubulin-Different-Phenotype (%) [6]: 19%
- Total Cell Count [6]: 147
- Population Apoptotic (%) [7]: 88%
- Population Fragmented Nuclei (%) [7]: 21%
- Population Healthy Nuclei (%) [7]: 45%
- Population Hoechst High Intensity Objects (%) [7]: 6%
- Population Membrane Permeable-Phenotype (%) [7]: 76%
- Population Mitochondria Different-Phenotype (%) [7]: 96%
- Population Mitotic Cells (%) [7]: 11%
- Population Normal (%) [7]: 93%
- Population Pyknosed Nuclei (%) [7]: 33%
- Population Tubulin-Different-Phenotype (%) [7]: 100%
- Total Cell Count [7]: 229
- Population Apoptotic (%) [8]: 87%
- Population Fragmented Nuclei (%) [8]: 14%
- Population Healthy Nuclei (%) [8]: 64%
- Population Hoechst High Intensity Objects (%) [8]: 7%
- Population Membrane Permeable-Phenotype (%) [8]: 72%
- Population Mitochondria Different-Phenotype (%) [8]: 98%
- Population Mitotic Cells (%) [8]: 12%
- Population Normal (%) [8]: 92%
- Population Pyknosed Nuclei (%) [8]: 20%
- Population Tubulin-Different-Phenotype (%) [8]: 98%
- Total Cell Count [8]: 65
- Population Apoptotic (%) [9]: 51%
- Population Fragmented Nuclei (%) [9]: 6%
- Population Healthy Nuclei (%) [9]: 82%
- Population Hoechst High Intensity Objects (%) [9]: 4%
- Population Membrane Permeable-Phenotype (%) [9]: 2%
- Population Mitochondria Different-Phenotype (%) [9]: 17%
- Population Mitotic Cells (%) [9]: 48%
- Population Normal (%) [9]: 95%
- Population Pyknosed Nuclei (%) [9]: 10%
- Population Tubulin-Different-Phenotype (%) [9]: 11%
- Total Cell Count [9]: 287
- Population Apoptotic (%) [10]: 62%
- Population Fragmented Nuclei (%) [10]: 18%
- Population Healthy Nuclei (%) [10]: 70%
- Population Hoechst High Intensity Objects (%) [10]: 5%
- Population Membrane Permeable-Phenotype (%) [10]: 4%
- Population Mitochondria Different-Phenotype (%) [10]: 24%
- Population Mitotic Cells (%) [10]: 37%
- Population Normal (%) [10]: 94%
- Population Pyknosed Nuclei (%) [10]: 11%
- Population Tubulin-Different-Phenotype (%) [10]: 18%
- Total Cell Count [10]: 131
- Population Apoptotic (%) [11]: 87%
- Population Fragmented Nuclei (%) [11]: 18%
- Population Healthy Nuclei (%) [11]: 28%
- Population Hoechst High Intensity Objects (%) [11]: 12%
- Population Membrane Permeable-Phenotype (%) [11]: 84%
- Population Mitochondria Different-Phenotype (%) [11]: 100%
- Population Mitotic Cells (%) [11]: 12%
- Population Normal (%) [11]: 87%
- Population Pyknosed Nuclei (%) [11]: 53%
- Population Tubulin-Different-Phenotype (%) [11]: 100%
- Total Cell Count [11]: 318
- Population Apoptotic (%) [12]: 88%
- Population Fragmented Nuclei (%) [12]: 16%
- Population Healthy Nuclei (%) [12]: 46%
- Population Hoechst High Intensity Objects (%) [12]: 10%
- Population Membrane Permeable-Phenotype (%) [12]: 67%
- Population Mitochondria Different-Phenotype (%) [12]: 97%
- Population Mitotic Cells (%) [12]: 11%
- Population Normal (%) [12]: 89%
- Population Pyknosed Nuclei (%) [12]: 36%
- Population Tubulin-Different-Phenotype (%) [12]: 97%
- Total Cell Count [12]: 74

SMILES: COc1cccc2cc(-c3nc([C@H]4CC[C@H](C(=O)O)CC4)n4ncnc(N)c34)[nH]c12 [OSI-027]
- Population Apoptotic (%) [1]: 55%
- Population Fragmented Nuclei (%) [1]: 14%
- Population Healthy Nuclei (%) [1]: 81%
- Population Hoechst High Intensity Objects (%) [1]: 1%
- Population Membrane Permeable-Phenotype (%) [1]: 10%
- Population Mitochondria Different-Phenotype (%) [1]: 6%
- Population Mitotic Cells (%) [1]: 44%
- Population Normal (%) [1]: 98%
- Population Pyknosed Nuclei (%) [1]: 3%
- Population Tubulin-Different-Phenotype (%) [1]: 21%
- Total Cell Count [1]: 227
- Population Apoptotic (%) [2]: 33%
- Population Fragmented Nuclei (%) [2]: 18%
- Population Healthy Nuclei (%) [2]: 79%
- Population Hoechst High Intensity Objects (%) [2]: 7%
- Population Membrane Permeable-Phenotype (%) [2]: 8%
- Population Mitochondria Different-Phenotype (%) [2]: 3%
- Population Mitotic Cells (%) [2]: 66%
- Population Normal (%) [2]: 92%
- Population Pyknosed Nuclei (%) [2]: 1%
- Population Tubulin-Different-Phenotype (%) [2]: 31%
- Total Cell Count [2]: 117
- Population Apoptotic (%) [3]: 8%
- Population Fragmented Nuclei (%) [3]: 5%
- Population Healthy Nuclei (%) [3]: 76%
- Population Hoechst High Intensity Objects (%) [3]: 10%
- Population Membrane Permeable-Phenotype (%) [3]: 10%
- Population Mitochondria Different-Phenotype (%) [3]: 21%
- Population Mitotic Cells (%) [3]: 91%
- Population Normal (%) [3]: 89%
- Population Pyknosed Nuclei (%) [3]: 17%
- Population Tubulin-Different-Phenotype (%) [3]: 27%
- Total Cell Count [3]: 160
- Population Apoptotic (%) [4]: 14%
- Population Fragmented Nuclei (%) [4]: 14%
- Population Healthy Nuclei (%) [4]: 78%
- Population Hoechst High Intensity Objects (%) [4]: 17%
- Population Membrane Permeable-Phenotype (%) [4]: 7%
- Population Mitochondria Different-Phenotype (%) [4]: 26%
- Population Mitotic Cells (%) [4]: 85%
- Population Normal (%) [4]: 82%
- Population Pyknosed Nuclei (%) [4]: 7%
- Population Tubulin-Different-Phenotype (%) [4]: 39%
- Total Cell Count [4]: 101
- Population Apoptotic (%) [5]: 29%
- Population Fragmented Nuclei (%) [5]: 10%
- Population Healthy Nuclei (%) [5]: 81%
- Population Hoechst High Intensity Objects (%) [5]: 3%
- Population Membrane Permeable-Phenotype (%) [5]: 6%
- Population Mitochondria Different-Phenotype (%) [5]: 5%
- Population Mitotic Cells (%) [5]: 70%
- Population Normal (%) [5]: 96%
- Population Pyknosed Nuclei (%) [5]: 8%
- Total Cell Count [5]: 270
- Population Apoptotic (%) [6]: 42%
- Population Fragmented Nuclei (%) [6]: 13%
- Population Healthy Nuclei (%) [6]: 82%
- Population Hoechst High Intensity Objects (%) [6]: 5%
- Population Membrane Permeable-Phenotype (%) [6]: 10%
- Population Mitochondria Different-Phenotype (%) [6]: 7%
- Population Mitotic Cells (%) [6]: 57%
- Population Normal (%) [6]: 94%
- Population Pyknosed Nuclei (%) [6]: 3%
- Population Tubulin-Different-Phenotype (%) [6]: 29%
- Total Cell Count [6]: 144
- Population Apoptotic (%) [7]: 13%
- Population Fragmented Nuclei (%) [7]: 6%
- Population Healthy Nuclei (%) [7]: 81%
- Population Hoechst High Intensity Objects (%) [7]: 7%
- Population Membrane Permeable-Phenotype (%) [7]: 12%
- Population Mitochondria Different-Phenotype (%) [7]: 20%
- Population Mitotic Cells (%) [7]: 86%
- Population Normal (%) [7]: 92%
- Population Pyknosed Nuclei (%) [7]: 11%
- Population Tubulin-Different-Phenotype (%) [7]: 31%
- Total Cell Count [7]: 190
- Population Apoptotic (%) [8]: 0%
- Population Fragmented Nuclei (%) [8]: 14%
- Population Healthy Nuclei (%) [8]: 84%
- Population Hoechst High Intensity Objects (%) [8]: 11%
- Population Membrane Permeable-Phenotype (%) [8]: 11%
- Population Mitochondria Different-Phenotype (%) [8]: 31%
- Population Mitotic Cells (%) [8]: 100%
- Population Normal (%) [8]: 88%
- Population Pyknosed Nuclei (%) [8]: 1%
- Population Tubulin-Different-Phenotype (%) [8]: 34%
- Total Cell Count [8]: 120
